In publication PMC12120100 (Scientific Reports, 2025):

Legend:
Test in all cases: Alkaline comet assay
Format in all cases: cell-based, human
HT-29 cells = conditions: HT-29, 20 µM (positive control), 24 h, ± SEM
Procedure, shortened: (§1)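 Alkaline comet assay. Cells seeded in 6-well plates at 150 000 (HT-29), 250 000 (PC3) or 600 000 (PBLs) per 2 mL and left 24 h, then exposed 24 h (37 °C, 5% CO2) to test compound at 0.5, 1 and 2 µM. Controls: untreated and 20 µM bleomycin. Cells pelleted at 1400 rpm, 10 min, 4 °C. Slides stained with DAPI (1 µg/ml); about 100 cells/slide scored. Output: mean % tail DNA ± SEM; ANOVA with Dunnett's test.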

PC-3 cells = conditions: PC-3, 20 µM (positive control), 24 h, ± SEM
Procedure, shortened: as §1

PBLs = conditions: 20 µM (positive control), 24 h, ± SEM
Procedure, shortened: as §1

Q: bleomycin was tested. Which “DNA damage (mean tail DNA %)” value (HT-29 cells) did it give?
A: 33.58 ± 3.62%

Q: And the “DNA damage (mean tail DNA %)” value (PC-3 cells)?
A: 44.99 ± 2.37%

Q: What about the “DNA damage (mean tail DNA %)” value (PBLs) of the same substance?
A: 41.33 ± 1.95%
